This is an account of results in ChEMBL document CHEMBL1817668, “Synthesis of 6-[¹⁸F]fluoro-PBR28, a novel radiotracer for imaging the TSPO 18 kDa with PET” (Bioorg Med Chem Lett, 2011).

Activity calls are given as the source filed them. No cut-off for these calls is given here.

The species named for data set [1] is Rattus norvegicus. In words: Ex vivo binding affinity to TSPO in AMPA lesioned rat assessed as increase in ipsi to contralateral ratio by auto radiography. It is filed as functional, organism-based.
Data set [2] is described as follows: Octanol-buffer partition coefficient, log D of the compound at pH 7.4 by shake flask method. Format: physicochemical. In a few lines: (§1)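 Shake-flask partition of the [18F]-labelled radioligand. Log D7.4 was measured between n-octanol and buffer pH 7.4, and log P between n-octanol and water.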
Data set [3] can be described thus: Octanol-water partition coefficient, log P of the compound by shake flask method. Format: physicochemical. In a few lines:
as §1

In data set [4] the test system is Brain. In words: Ratio of drug uptake in ipsi to contralateral side of AMPA lesioned rat brain after 60 mins post injection. Format: ADME, tissue-based. To be noted: in vivo, 1 h. In a few lines:
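MicroPET imaging of rats with AMPA-induced brain lesions after injection of the fluorine-18-labelled radiotracer. Uptake in the lesioned (ipsilateral) striatal area is compared with the corresponding area of the intact contralateral hemisphere at 60 min post-injection. Time-activity curves are followed for lesioned and non-lesioned striatum over the scan.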

Data set [5] deals with Striatum. As to the kind of experiment: Drug uptake in AMPA lesioned rat striatum after 1-2 mins post injection. Format: ADME, tissue-based. To be noted: in vivo.
Data set [6] deals with Striatum. In words: Drug uptake in rat striatum after 1-2 mins post injection. It is filed as ADME, tissue-based. To be noted: in vivo.
For data set [7], the species on record is Rattus norvegicus. In words: Displacement of [3H]Flunitrazepam from CBR in rat cerebral cortex at 0.1 uM. It is filed as tissue-based. In a few lines:
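Competition binding against [3H]flunitrazepam, a reference central benzodiazepine receptor ligand, in a rat cerebral cortex homogenate screen. […]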
(In general: Displacement assays read how much labelled ligand stays bound in the presence of the test substance.)

The target in data set [8] is T1, Translocator protein (Rattus norvegicus, UniProt P16257). In words: Displacement of [3H]PK11195 from TSPO in rat heart membrane homogenate. Format: cell membranes.
Data set [9] deals with T1, Translocator protein. In words: Displacement of [3H]PK11195 from TSPO in rat kidney mitochondrial fraction. Format: tissue-based.
For data set [10], the target named is Translocator protein (Homo sapiens, UniProt P30536). As to the kind of experiment: Displacement of [3H]PK11195 from TSPO in human HEK293 mitochondrial fraction.
Data set [11] has as its system C6. As to the kind of experiment: Induction of pregnenolone synthesis in rat C6 cells at 40 uM after 2 hrs by ELISA relative to control. It is filed as functional. In a few lines: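 Rat C6 glioma cells were exposed to ligand at 40 μM. Released pregnenolone was measured by competitive ELISA and expressed as % above control. Mean ± SEM of at least three independent experiments.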

T1 sequence (P16257 whole entry, looked up): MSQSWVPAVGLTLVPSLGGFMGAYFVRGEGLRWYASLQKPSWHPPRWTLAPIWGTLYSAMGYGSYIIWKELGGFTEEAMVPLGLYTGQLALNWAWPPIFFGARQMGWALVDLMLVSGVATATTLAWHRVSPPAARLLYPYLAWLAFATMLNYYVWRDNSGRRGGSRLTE
Sequence of Translocator protein (Homo sapiens, UniProt P30536) (P30536 whole entry): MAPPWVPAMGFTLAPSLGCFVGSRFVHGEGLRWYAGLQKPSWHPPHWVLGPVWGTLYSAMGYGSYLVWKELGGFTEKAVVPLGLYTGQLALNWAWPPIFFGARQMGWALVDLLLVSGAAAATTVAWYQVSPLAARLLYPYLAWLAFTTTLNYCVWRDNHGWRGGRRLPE

With `CCOC(=O)c1ncn2c1CN(C)C(=O)c1cc(F)ccc1-2`, the outcome in data set [1] was Active.
As to `COc1ccccc1CN(C(C)=O)c1cnc([18F])cc1Oc1ccccc1`, the logD (usually the decadic logarithm of the distribution of all forms, ionised or not, between an organic phase and buffer at a given pH) in data set [2] was 2.82. Further, in data set [3], the logP (commonly the decadic logarithm of the partition coefficient of the neutral form, usually between octanol and water) was found to be 2.77. Further, in [4], the Ratio is reported as 2.2. The Drug uptake result in [5] and in [6] was “Active” each time.
Turning to `CCC(C)N([11CH3])C(=O)c1cc2ccccc2c(-c2ccccc2Cl)n1` (configuration not stated), the Drug uptake entry in data set [5] and in [6] was “Active” in each case.
On to `COc1ccccc1CN(C(C)=O)c1cnc(F)cc1Oc1ccccc1`, for which the Activity in [7] is less than 10%; in data set [11], 16.45%. Also, the Ki (in general, a dissociation constant, usually derived from enzyme kinetics or from competition with a known ligand) in data set [8] is 0.44 nM; in [9], 3.9 nM; in data set [10], 1.19 nM. Further, in [1], the outcome was inactive. Moreover, in data set [1] (tested as the 18F-labelled form), the result was Active.
Take `CCC(C)N(C)C(=O)c1cc2ccccc2c(-c2ccccc2Cl)n1` (configuration not stated) [PK-11195]: in data set [11], the Activity turned out to be 37%. The result in data set [1] was inactive.
